KCNK9 inh: inhibitors of human KCNK9 two-pore domain potassium channel; Q9NPC2; HEK293 KCNK9, FluxOR thallium flux fluorescence; hits give low values; B-score at 10 µM; 310,000 compounds, 1.2% hits; AID 488922;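 active means ratio B-score over 3 SD below the library mean, with starting fluorescence within 5 SD of its mean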;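 further: negative B-score means less thallium flux so channel inhibition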
KCNQ1 act: human KCNQ1 channel potentiation or activation. P51787. CHO-K1 KCNQ1, thallium flux FluxOR fluorescence; hits give high values. B-score at 10 µM. 310,000 compounds, 0.35% hits;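 active means fluorescence ratio B-score, a plate-corrected score, at least three library SD, with initial intensity B-score within 5 SD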
Target sequence (P51787 whole entry, looked up): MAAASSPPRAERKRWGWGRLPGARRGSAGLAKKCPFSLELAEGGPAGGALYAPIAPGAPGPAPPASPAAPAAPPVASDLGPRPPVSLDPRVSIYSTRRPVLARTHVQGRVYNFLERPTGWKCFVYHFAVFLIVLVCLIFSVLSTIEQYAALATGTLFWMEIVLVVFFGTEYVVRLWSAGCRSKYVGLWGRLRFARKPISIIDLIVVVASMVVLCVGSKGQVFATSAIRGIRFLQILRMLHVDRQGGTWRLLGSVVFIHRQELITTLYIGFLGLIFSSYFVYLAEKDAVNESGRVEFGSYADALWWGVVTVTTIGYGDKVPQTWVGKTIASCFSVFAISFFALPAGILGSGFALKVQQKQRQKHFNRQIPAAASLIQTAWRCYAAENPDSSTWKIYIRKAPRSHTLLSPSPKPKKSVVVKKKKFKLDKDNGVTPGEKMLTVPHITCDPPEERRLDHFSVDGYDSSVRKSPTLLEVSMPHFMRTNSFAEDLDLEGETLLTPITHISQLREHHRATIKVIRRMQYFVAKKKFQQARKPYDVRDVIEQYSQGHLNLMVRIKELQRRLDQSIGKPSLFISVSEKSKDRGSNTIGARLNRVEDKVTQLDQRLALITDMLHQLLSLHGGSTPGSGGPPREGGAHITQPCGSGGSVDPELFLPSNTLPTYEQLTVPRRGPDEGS
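Assay system: CHO-K1 cells stably expressing KCNQ1. Medium: assay buffer for compound exposure, DMSO matched across wells. Timing: 37 °C overnight plating, 90-min dark dye load, 20-min compound pretreatment. Signal: kinetic FluxOR fluorescence, 10 s baseline plus 110 s post-stimulus.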
KCNQ1 inh: inhibitors of human KCNQ1 potassium channel; P51787; CHO-K1 KCNQ1, FluxOR thallium flux fluorescence; hits give high values; B-score at 10 µM; 310,000 compounds, 1.3% hits; AID 2642;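 active means compounds whose thallium flux B-score, printed positive for inhibition, exceeds three library SD while starting fluorescence stays within three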;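 further: channel opened by potassium depolarization with thallium stimulus after 20 min compound exposure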
hERG rescue: shields human hERG channel from block by proarrhythmic agents | Q12809 | CHO-hERG, FluxOR thallium flux, dofetilide IC70 present | activation (rescue from dofetilide block), less the hit threshold, % at 10 µM | 310,000 compounds, 0.51% hits | AID 1511;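 active means activation above the mean of controls blocked by dofetilide plus 5 SD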;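 further: thallium influx through hERG after potassium depolarization seen as dye fluorescence rise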
Kir21 inh: blocks the mouse Kir2.1 inward-rectifier potassium channel. 310,000 compounds, 0.85% hits. P35561. B-score at 10 µM. AID 1672. HEK293-Kir2.1, FluxOR thallium flux fluorescence; hits give low values;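 active means fluorescence ratio B-score at or below minus 3 SD of library scores, with starting-brightness B-score within 2 SD, cut at about -4.2 in these data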;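 further: channel flux triggered by added potassium and thallium sulfate stimulus; B-score of peak minus minimum fluorescence over baseline after thallium stimulus; more negative B-score means stronger Kir2.1 block with less thallium influx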
KCNK3 block: human KCNK3 channel inhibition, primary screen | O14649 | CHO-KCNK3 thallium flux, FluxOR fluorescence; hits give low values | B-score at 10 µM | 340,000 compounds, 0.84% hits;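 active means B-score under library mean minus 4 SD, starting fluorescence ratio at most library mean plus 5 SD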;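 further: more negative B-score means stronger inhibition of thallium flux through KCNK3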
KCNK9 inh conf: confirmation of human KCNK9 potassium channel inhibitors | shares compounds with KCNK9 inh | 4,900 compounds, 43% hits | HEK293 KCNK9 cells, FluxOR thallium flux fluorescence | inhibition, % at 10 µM;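 active means thallium signal inhibited by more than 5 SD of the compound-free buffer control wells, on both duplicate plates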;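 further: 0% = assay buffer control wells without compound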
Kir2-1 spec: selectivity of KCNK9 modulators against mouse Kir2.1 | AID 492993 | shares compounds with KCNK9 inh | inhibition, % at 10 µM | Kir2.1 cells, FluxOR thallium flux fluorescence | 4,900 compounds, 4% hits;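 active means thallium signal drop more than 5 SD beyond the mean of the no-compound control wells, seen in both duplicate plates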;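 further: signal is fluorescence rise after thallium addition divided by baseline fluorescence; plate controls were assay buffer only for no effect and full block by chlorpromazine control for full effect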
HEK293 Tl ctr: second check of KCNK9 modulator effects in non-induced HEK293 cells | FluxOR thallium flux | 4,900 compounds, 40% hits | shares compounds with KCNK9 inh | inhibition, % at 10 µM | AID 492997;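 active means thallium signal drop beyond 5 SD of the untreated control mean, on both duplicate plates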;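 further: plate controls were buffer only IC0 wells for no effect and SID17386958 at its maximal inhibitory level for full effect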
* marks the source's active call; other numbers are inactive results; i = inactive; · = no result shown; ! = repeats disagree. In the library only some 3.7% were active in any assay of this set; here they are far more common.

SMILES	KCNK9 inh	KCNQ1 act	KCNQ1 inh	hERG rescue	Kir21 inh	KCNK3 block	KCNK9 inh conf	Kir2-1 spec	HEK293 Tl ctr
Cc1ccc(C(=O)N(Cc2nc(-c3ccc(C)cc3)no2)C(C)C)cc1	i	i	i	-6	-0.09	i	·	·	·
O=C(c1ccco1)N1CCN(Cc2cc(=O)c(OCc3c(F)cccc3Cl)co2)CC1	i	i	i	-12	-0.31	i	·	·	·
Cc1ccc(NC(=O)c2sccc2SCc2cccc(C(F)(F)F)c2)cc1	-14*	i	10*	-10	0.28	i	64%*	48%*	50%*
CSc1nc(Nc2ccc(Cl)cc2)c(C#N)c(=O)[nH]1	i	i	i	-2	1.1	i	·	·	·
O=[N+]([O-])c1ccc(-c2ccc(/C=N/Nc3nc(N4CCCCC4)nc(N4CCCCC4)n3)o2)cc1	i	i	i	-7	1.1	i	·	·	·
Cc1cccc(N2CCN(C(=S)c3ccc(-c4ccccc4[N+](=O)[O-])o3)CC2)c1	i	i	i	-10	0.11	i	i	i	i
COc1ccc(OCC(=O)OCC(=O)NC2CC2)cc1	·	·	·	·	·	i	·	·	·
COc1ccccc1C(=O)Nc1ccon1	i	i	i	-7	0.01	i	·	·	·
O=[N+]([O-])c1ccc(SNc2ccccc2)c([N+](=O)[O-])c1	·	·	·	·	·	i	·	·	·
CC(C)Cn1c(=O)c2c(nc3n2CCCN3CCc2ccccc2)n(C)c1=O	-8.6*	i	i	-18	0.34	i	46%*	i	i
CC(C)Cn1c(C(C)C)nc([N+](=O)[O-])c1Sc1ccc(Cl)cn1	i	i	i	-18	-0.55	i	·	·	·
O=C(c1cccc(C(F)(F)F)c1)C1CCCN(C(=O)CCCn2cncn2)C1 (stereo not drawn)	i	i	i	-13	0.12	i	·	·	·
O=C(c1cc2cc(F)ccc2[nH]1)N1CCN(c2cccc(Cl)c2)CC1	i	i	i	-6	-0.92	i	i	i	i
CCC(=O)Nc1cccc(NC(=S)NC(=O)c2ccccc2C)c1	i	i	i	-2	1.9	i	·	·	·
Cc1cccc(NC(=O)C23CCC(C)(C2Br)C3(C)C)c1 (stereo not drawn)	i	i	i	-9	-0.93	i	i	i	i
COc1ccc(-c2noc(C3CCCN(S(=O)(=O)c4cccc(Cl)c4C)C3)n2)cc1OC (stereo not drawn)	-12*	i	i	-7	-1.3	i	34%*	i	i
Cc1noc(C)c1CSc1nc2ccccc2c(=O)n1-c1ccc(F)cc1F	i	i	i	-7	-0.55	i	i	i	25%*
CCOC(=O)N/N=C\c1ccc(-c2cc(Cl)ccc2Cl)o1	-8.6*	i	i	-1	0.03	i	45%*	i	i
CCCCCCn1nc(C(=O)Nc2nc3c(s2)CCCC3)c2ccccc2c1=O	-13*	i	i	-8	0.73	i	58%*	i	i
CC(=O)N1CCN(C(=O)c2ccc(C(=O)c3ccccc3)cc2)CC1	i	i	i	-2	1.6	i	·	·	·
Cc1c(CCO)sc[n+]1CC(=O)OCCC12CC3CC(CC(C3)C1)C2	i	i	i	-3	-0.41	i	·	·	·
CC(=O)c1ccc(C(=O)N2CCCC(C(=O)c3ccc(Cl)cc3)C2)s1 (stereo not drawn)	i	i	i	-1	-0.75	i	i	i	i
O=c1c2ccccc2nc(SCc2cccc(F)c2)n1Cc1ccco1	-16*	i	i	-14	-1.2	i	55%*	i	54%*
Cc1cc(C)c(C)c(S(=O)(=O)N2CCN(C(=O)c3ccccc3OCc3c(C)noc3C)CC2)c1C	·	·	·	·	·	i	·	·	·
CCc1ccc(-c2nn(-c3ccccc3)cc2C2SCC(=O)N2Cc2ccco2)cc1 (stereo not drawn)	i	i	i	-10	0.03	i	i	i	i
SMILES	KCNK9 inh	KCNQ1 act	KCNQ1 inh	hERG rescue	Kir21 inh	KCNK3 block	KCNK9 inh conf	Kir2-1 spec	HEK293 Tl ctr
O=C(Nc1ccc(N2CCN(C(=O)c3ccc(Cl)cc3)CC2)cc1)c1cc2ccccc2o1	i	i	i	-12	1.8	i	·	·	·
CCC(c1ccccc1)c1nnc(NC(=O)c2ccco2)s1 (stereo not drawn)	-8.7*	i	i	-10	-0.12	i	i	i	i
S=c1[nH]c(-c2ccccc2)cn1/N=C/c1ccccc1Br	i	i	i	3	-0.54	i	·	·	·
C/C(=N\Nc1nc2ccccc2s1)c1ccc(Br)s1	i	10*	i	2	1.1	i	i	i	i
N#Cc1c(-c2ccccc2)nc(SCC(=O)NC2CCCCC2)[nH]c1=O	i	i	i	-10	0.92	i	·	·	·
CCn1ncc(CN2CCCC(C(=O)c3cccc(OC(C)C)c3)C2)c1C (stereo not drawn)	i	i	i	-9	1.6	i	i	i	i
CCCOC(=O)C1=C(C)N(C)C(=O)NC1c1cc2c(cc1Br)OCO2 (stereo not drawn)	i	i	i	-2	-0.46	i	·	·	·
CCOc1ccc(NC(=O)CSc2nc3ccccc3nc2N2CCCC2)cc1	i	i	i	-9	-1.2	i	·	·	·
O=C(COC(=O)/C=C/c1ccc(F)cc1)Nc1ccc(S(=O)(=O)N2CCOCC2)cc1	·	·	·	·	·	i	·	·	·
COc1ccc(CN(CCC(c2ccccc2)c2ccco2)C(=O)c2ccco2)cc1 (stereo not drawn)	-13*	i	i	-17	-0.19	i	50%*	i	29%*
CCOC(=O)C1CCN(S(=O)(=O)c2ccc(C)cc2)CC1	i	i	i	-4	-0.05	i	·	·	·
